According to ChEMBL document CHEMBL5058577, “EUbOPEN Chemogenomics Library 2 (Multiplex)” (2022):

System: U2OS
Assay: Multiplex assay against U2OS
Type: toxicity, cell-based
Settings: human
Method in brief: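 Cells stained live at seeding with Hoechst33342, BioTracker Green Microtubule Cytoskeleton Dye, MitoTracker Red and Annexin V Alexa Fluor 680 were imaged on a CQ1 microscope at 37°C and 5% CO2 after compound addition. Their classification by CellPathfinder machine-learning gating ran from Hoechst high-intensity objects versus normal cells, to healthy, pyknosed or fragmented nuclei among normal cells, to mitotic or apoptotic among pyknosed cells. Tubulin, mitochondrial-mass and membrane-permeability phenotypes are per cents of healthy-nucleus cells.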

[1] = 12 h, 1 µM, compound concentration 1 uM, replicate 1
[2] = 12 h, 1 µM, compound concentration 1 uM, replicate 2
[3] = 12 h, 10 µM, compound concentration 10 uM, replicate 1
[4] = 12 h, 10 µM, compound concentration 10 uM, replicate 2
[5] = 24 h, 1 µM, compound concentration 1 uM, replicate 1
[6] = 24 h, 1 µM, compound concentration 1 uM, replicate 2
[7] = 24 h, 10 µM, compound concentration 10 uM, replicate 1
[8] = 24 h, 10 µM, compound concentration 10 uM, replicate 2
[9] = 48 h, 1 µM, compound concentration 1 uM, replicate 1
[10] = 48 h, 1 µM, compound concentration 1 uM, replicate 2
[11] = 48 h, 10 µM, compound concentration 10 uM, replicate 1
[12] = 48 h, 10 µM, compound concentration 10 uM, replicate 2

## C=CCN1C[C@H](C(=O)N(CCCN(C)C)C(=O)NCC)C[C@@H]2c3cccc4[nH]cc(c34)C[C@H]21 [CABERGOLINE]
[1]
  Population Apoptotic (%): 86%
  Population Fragmented Nuclei (%): 13%
  Population Healthy Nuclei (%): 72%
  Population Hoechst High Intensity Objects (%): 2%
  Population Membrane Permeable-Phenotype (%): 3%
  Population Mitochondria Different-Phenotype (%): 1%
  Population Mitotic Cells (%): 13%
  Population Normal (%): 97%
  Population Pyknosed Nuclei (%): 13%
  Population Tubulin-Different-Phenotype (%): 1%
  Total Cell Count: 228
[2]
  Population Apoptotic (%): 57%
  Population Fragmented Nuclei (%): 9%
  Population Healthy Nuclei (%): 84%
  Population Hoechst High Intensity Objects (%): 3%
  Population Membrane Permeable-Phenotype (%): 8%
  Population Mitochondria Different-Phenotype (%): 4%
  Population Mitotic Cells (%): 42%
  Population Normal (%): 96%
  Population Pyknosed Nuclei (%): 5%
  Population Tubulin-Different-Phenotype (%): 5%
  Total Cell Count: 129
[3]
  Population Apoptotic (%): 69%
  Population Fragmented Nuclei (%): 35%
  Population Healthy Nuclei (%): 52%
  Population Hoechst High Intensity Objects (%): 3%
  Population Membrane Permeable-Phenotype (%): 15%
  Population Mitochondria Different-Phenotype (%): 9%
  Population Mitotic Cells (%): 30%
  Population Normal (%): 96%
  Population Pyknosed Nuclei (%): 11%
  Population Tubulin-Different-Phenotype (%): 11%
  Total Cell Count: 228
[4]
  Population Apoptotic (%): 64%
  Population Fragmented Nuclei (%): 17%
  Population Healthy Nuclei (%): 70%
  Population Hoechst High Intensity Objects (%): 2%
  Population Membrane Permeable-Phenotype (%): 13%
  Population Mitochondria Different-Phenotype (%): 21%
  Population Mitotic Cells (%): 35%
  Population Normal (%): 97%
  Population Pyknosed Nuclei (%): 12%
  Population Tubulin-Different-Phenotype (%): 9%
  Total Cell Count: 143
[5]
  Population Apoptotic (%): 82%
  Population Fragmented Nuclei (%): 15%
  Population Healthy Nuclei (%): 74%
  Population Hoechst High Intensity Objects (%): 3%
  Population Membrane Permeable-Phenotype (%): 1%
  Population Mitochondria Different-Phenotype (%): 1%
  Population Mitotic Cells (%): 17%
  Population Normal (%): 96%
  Population Pyknosed Nuclei (%): 10%
  Population Tubulin-Different-Phenotype (%): 0%
  Total Cell Count: 295
[6]
  Population Apoptotic (%): 64%
  Population Fragmented Nuclei (%): 7%
  Population Healthy Nuclei (%): 83%
  Population Hoechst High Intensity Objects (%): 1%
  Population Membrane Permeable-Phenotype (%): 9%
  Population Mitochondria Different-Phenotype (%): 4%
  Population Mitotic Cells (%): 35%
  Population Normal (%): 98%
  Population Pyknosed Nuclei (%): 8%
  Population Tubulin-Different-Phenotype (%): 6%
  Total Cell Count: 162
[7]
  Population Apoptotic (%): 65%
  Population Fragmented Nuclei (%): 33%
  Population Healthy Nuclei (%): 54%
  Population Hoechst High Intensity Objects (%): 3%
  Population Membrane Permeable-Phenotype (%): 10%
  Population Mitochondria Different-Phenotype (%): 5%
  Population Mitotic Cells (%): 34%
  Population Normal (%): 96%
  Population Pyknosed Nuclei (%): 11%
  Population Tubulin-Different-Phenotype (%): 4%
  Total Cell Count: 228
[8]
  Population Apoptotic (%): 88%
  Population Fragmented Nuclei (%): 14%
  Population Healthy Nuclei (%): 75%
  Population Hoechst High Intensity Objects (%): 2%
  Population Membrane Permeable-Phenotype (%): 13%
  Population Mitochondria Different-Phenotype (%): 12%
  Population Mitotic Cells (%): 11%
  Population Normal (%): 97%
  Population Pyknosed Nuclei (%): 10%
  Population Tubulin-Different-Phenotype (%): 10%
  Total Cell Count: 165
[9]
  Population Apoptotic (%): 88%
  Population Fragmented Nuclei (%): 13%
  Population Healthy Nuclei (%): 77%
  Population Hoechst High Intensity Objects (%): 2%
  Population Membrane Permeable-Phenotype (%): 5%
  Population Mitochondria Different-Phenotype (%): 1%
  Population Mitotic Cells (%): 11%
  Population Normal (%): 97%
  Population Pyknosed Nuclei (%): 8%
  Population Tubulin-Different-Phenotype (%): 3%
  Total Cell Count: 405
[10]
  Population Apoptotic (%): 93%
  Population Healthy Nuclei (%): 73%
  Population Hoechst High Intensity Objects (%): 3%
  Population Membrane Permeable-Phenotype (%): 4%
  Population Mitochondria Different-Phenotype (%): 4%
  Population Mitotic Cells (%): 6%
  Population Normal (%): 96%
  Population Pyknosed Nuclei (%): 13%
  Total Cell Count: 221
[11]
  Population Apoptotic (%): 86%
  Population Fragmented Nuclei (%): 30%
  Population Healthy Nuclei (%): 57%
  Population Hoechst High Intensity Objects (%): 3%
  Population Membrane Permeable-Phenotype (%): 7%
  Population Mitochondria Different-Phenotype (%): 1%
  Population Mitotic Cells (%): 13%
  Population Normal (%): 96%
  Population Pyknosed Nuclei (%): 12%
  Population Tubulin-Different-Phenotype (%): 3%
  Total Cell Count: 303
[12]
  Population Apoptotic (%): 87%
  Population Fragmented Nuclei (%): 13%
  Population Healthy Nuclei (%): 66%
  Population Hoechst High Intensity Objects (%): 4%
  Population Membrane Permeable-Phenotype (%): 9%
  Population Mitochondria Different-Phenotype (%): 9%
  Population Mitotic Cells (%): 12%
  Population Normal (%): 95%
  Population Pyknosed Nuclei (%): 20%
  Population Tubulin-Different-Phenotype (%): 5%
  Total Cell Count: 206
